The results in this text go back to ChEMBL document CHEMBL4014326, “Discovery of an Orally Bioavailable Benzimidazole Diacylglycerol Acyltransferase 1 (DGAT1) Inhibitor That Suppresses Body Weight Gain in Diet-Induced Obese Dogs and Postprandial Triglycerides in Humans” (J Med Chem, 2017).

Series [1] addresses T1, Diacylglycerol O-acyltransferase 1 (Homo sapiens, UniProt O75907).
T1 sequence (O75907 whole entry): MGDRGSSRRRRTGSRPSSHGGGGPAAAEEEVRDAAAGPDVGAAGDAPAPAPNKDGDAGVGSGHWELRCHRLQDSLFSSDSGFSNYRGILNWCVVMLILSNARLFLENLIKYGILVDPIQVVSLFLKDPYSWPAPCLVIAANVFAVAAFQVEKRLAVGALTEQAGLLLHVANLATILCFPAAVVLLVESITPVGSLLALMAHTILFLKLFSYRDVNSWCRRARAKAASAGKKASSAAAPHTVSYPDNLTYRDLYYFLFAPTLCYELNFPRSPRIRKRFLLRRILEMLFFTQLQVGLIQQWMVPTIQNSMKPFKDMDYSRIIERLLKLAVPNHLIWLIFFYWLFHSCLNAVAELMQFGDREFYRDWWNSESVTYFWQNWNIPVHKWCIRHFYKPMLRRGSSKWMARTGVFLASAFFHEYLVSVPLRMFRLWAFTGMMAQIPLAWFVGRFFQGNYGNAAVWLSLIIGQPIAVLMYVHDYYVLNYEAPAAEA
As to the kind of experiment: Inhibition of recombinant human His6-tagged DGAT1 expressed in Sf9 insect cell membranes assessed as inhibition of triglyceride formation using diolein/oleyl-CoA as substrate after 30 mins by LC/MS/MS analysis.

Series [2] in a line: Permeability across apical to basolateral side in human Caco2 cells. Type of series: ADME, cell-based. Conditions: Caco-2, read-out: permeability. The essentials:
(§1)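 Caco-2 monolayer permeability was measured in the A-B and B-A directions, and the efflux ratio was taken as B-A/A-B.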

Series [3] in a line: Permeability across basolateral to apical side in human Caco2 cells. Type of series: ADME, cell-based. As to conditions: Caco-2, read-out: permeability. The essentials: as §1
(Caco-2 monolayers are a common model of the intestinal barrier.)

Series [4] is described as follows: Efflux ratio of permeability across basolateral to apical side over apical to basolateral side in human Caco2 cells. The series is classed as ADME, cell-based. Conditions: Caco-2. The essentials: as §1
The test system of series [5] is Salmonella typhimurium. Kind of series: Genotoxicity in histidine depleted Salmonella typhimurium TA98 assessed as increase in reverting mutations up to 1000 ug in presence of S9 metabolic activation by Ames test. The series is classed as toxicity. Conditions: salmonella enterica subsp. enterica serovar typhimurium.
Series [6] has as its system Salmonella typhimurium. Kind of series: Genotoxicity in histidine depleted Salmonella typhimurium TA100 assessed as increase in reverting mutations up to 1000 ug in presence of S9 metabolic activation by Ames test. The series is classed as toxicity. Conditions: salmonella enterica subsp. enterica serovar typhimurium. A general note: In the Ames test, an excess of revertant colonies over the control signals mutagenicity.

The test system of series [7] is Salmonella typhimurium. Kind of series: Genotoxicity in histidine depleted Salmonella typhimurium TA100 assessed as increase in reverting mutations up to 1000 ug in absence of S9 metabolic activation by Ames test. The series is classed as toxicity. Conditions: salmonella enterica subsp. enterica serovar typhimurium.
Series [8] in a line: Clearance in Sprague-Dawley rat at 1 mg/kg, iv by LC/MS/MS analysis. Type of series: ADME, organism-based. As to conditions: in vivo. The essentials:
(§2)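 Male Sprague-Dawley rats, 200-300 g, dosed iv (n = 2) or po (n = 3) as solutions in NMP/PG or PEG400/ETPGS vehicles. Blood was taken from a jugular vein catheter at 0.083 (iv only), 0.25, 0.5, 1, 2, 4, 6 and 8 h into EDTA tubes, and plasma was analysed by LC-MS/MS. Values are means ± SD.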

The nature of series [9]: Volume of distribution at steady state in Sprague-Dawley rat at 1 mg/kg, iv by LC/MS/MS analysis. Type of series: ADME, organism-based. As to conditions: in vivo, read-out: Vdss. The essentials:
as §2

The nature of series [10]: Half life in Sprague-Dawley rat at 1 mg/kg, iv by LC/MS/MS analysis. Type of series: ADME, organism-based. As to conditions: in vivo. An outline of the steps: as §2
Series [11] is described as follows: Cmax in Sprague-Dawley rat at 3 mg/kg, po by LC/MS/MS analysis. As to conditions: in vivo. Type of series: ADME, organism-based. Set-up: dose 3 mg/kg, route oral. An outline of the steps:
as §2

Series [12] is described as follows: Tmax in Sprague-Dawley rat 3 mg/kg, po by LC/MS/MS analysis. The series is classed as ADME, organism-based. As to conditions: in vivo. The essentials: as §2
A short description of series [13]: AUC (0 to 8 hrs) in Sprague-Dawley rat at 3 mg/kg, po by LC/MS/MS analysis. The series is classed as ADME, organism-based. Details: dose 3 mg/kg, time < 8 hr, route oral. Conditions: in vivo. The essentials:
as §2

Series [14] in a line: Oral bioavailability in Sprague-Dawley rat at 3 mg/kg by LC/MS/MS analysis. Type of series: ADME, organism-based. Conditions: in vivo. An outline of the steps:
as §2

For another series, the system named is Homo sapiens. Kind of series: Toxicity in human assessed as diarrhea at 150 mg, po as single oral dose. As to conditions: in vivo. Type of series: organism-based.
A short description of series [15]: Drug metabolism in rat hepatocytes assessed as [3H]-(2S,3S,4S,5R,6S)-3,4,5-trihydroxy-6-(3-(4-(6-(5-(4-methoxyphenyl)-1,3,4-oxadiazol-2-yl)-1H-benzo[d]imidazol-2-yl)-3,5-dimethylphenyl)-2,2-dimethylpropanoyloxy)tetrahydro-2H-pyran-2-carboxylic acid formation at 12.5 uM after 18 hrs. Type of series: ADME, cell-based, Hepatocyte. The essentials: (§3)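 [3H]-labelled compound (12.5 µM) was incubated for 18 h with rat, dog, monkey or human hepatocytes, and metabolites were profiled.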

The nature of series [16]: Drug metabolism in dog hepatocytes assessed as [3H]-(2S,3S,4S,5R,6S)-3,4,5-trihydroxy-6-(3-(4-(6-(5-(4-methoxyphenyl)-1,3,4-oxadiazol-2-yl)-1H-benzo[d]imidazol-2-yl)-3,5-dimethylphenyl)-2,2-dimethylpropanoyloxy)tetrahydro-2H-pyran-2-carboxylic acid formation at 12.5 uM after 18 hrs. Type of series: ADME, cell-based, Canis lupus familiaris, Hepatocyte. The essentials: as §3

A short description of series [17]: Drug metabolism in monkey hepatocytes assessed as [3H]-(2S,3S,4S,5R,6S)-3,4,5-trihydroxy-6-(3-(4-(6-(5-(4-methoxyphenyl)-1,3,4-oxadiazol-2-yl)-1H-benzo[d]imidazol-2-yl)-3,5-dimethylphenyl)-2,2-dimethylpropanoyloxy)tetrahydro-2H-pyran-2-carboxylic acid formation at 12.5 uM after 18 hrs. The series is classed as ADME, cell-based, Macaca mulatta, Hepatocyte. As to conditions: rhesus monkey. An outline of the steps:
as §3

A short description of series [18]: Drug metabolism in human hepatocytes assessed as [3H]-(2S,3S,4S,5R,6S)-3,4,5-trihydroxy-6-(3-(4-(6-(5-(4-methoxyphenyl)-1,3,4-oxadiazol-2-yl)-1H-benzo[d]imidazol-2-yl)-3,5-dimethylphenyl)-2,2-dimethylpropanoyloxy)tetrahydro-2H-pyran-2-carboxylic acid formation at 12.5 uM after 18 hrs. Type of series: ADME, cell-based, Hepatocyte. The essentials:
as §3

Series [19] in a line: Drug metabolism in dog hepatocytes assessed as [3H]-3-(3,5-dimethyl-4-(6-(5-phenyl-1,3,4-oxadiazol-2-yl)-1H-benzo[d]imidazol-2-yl)phenyl)-2,2-dimethylpropanoic acid formation at 12.5 uM after 18 hrs. Type of series: ADME, cell-based, Canis lupus familiaris, Hepatocyte. An outline of the steps:
as §3

Series [20] can be described thus: Drug metabolism in monkey hepatocytes assessed as [3H]-3-(3,5-dimethyl-4-(6-(5-phenyl-1,3,4-oxadiazol-2-yl)-1H-benzo[d]imidazol-2-yl)phenyl)-2,2-dimethylpropanoic acid formation at 12.5 uM after 18 hrs. The series is classed as ADME, cell-based, Macaca mulatta, Hepatocyte. Conditions: rhesus monkey. The essentials: as §3
The nature of series [21]: Drug metabolism in human hepatocytes assessed as [3H]-3-(3,5-dimethyl-4-(6-(5-phenyl-1,3,4-oxadiazol-2-yl)-1H-benzo[d]imidazol-2-yl)phenyl)-2,2-dimethylpropanoic acid formation at 12.5 uM after 18 hrs. Type of series: ADME, cell-based, Hepatocyte. An outline of the steps:
as §3

The target of series [22] is T2, Diacylglycerol O-acyltransferase 2 (Homo sapiens, UniProt Q96PD7).
T2 sequence (Q96PD7 whole entry): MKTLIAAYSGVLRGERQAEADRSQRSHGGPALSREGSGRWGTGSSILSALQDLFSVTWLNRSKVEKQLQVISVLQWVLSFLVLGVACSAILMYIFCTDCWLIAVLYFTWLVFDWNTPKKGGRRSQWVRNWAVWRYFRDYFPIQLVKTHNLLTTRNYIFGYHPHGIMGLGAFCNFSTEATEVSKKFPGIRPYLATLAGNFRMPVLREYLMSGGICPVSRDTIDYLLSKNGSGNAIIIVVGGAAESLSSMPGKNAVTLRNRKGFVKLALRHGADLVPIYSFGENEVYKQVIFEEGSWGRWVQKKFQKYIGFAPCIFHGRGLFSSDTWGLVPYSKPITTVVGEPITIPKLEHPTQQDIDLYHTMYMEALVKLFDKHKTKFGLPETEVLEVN
Kind of series: Inhibition of DGAT2 (unknown origin).

Structures are written as SMILES.

The IC50 is the concentration that inhibits the measured activity by half. The efflux ratio is the permeability from basolateral to apical divided by that in the opposite direction, in the common usage. A word on the clearance: it is the rate of elimination divided by the concentration. The term half-life denotes how long it takes for the measured level to halve. What is called Cmax is the peak of the concentration-time curve. For orientation: Tmax means the time from dosing to the highest level. Broadly, the AUC(0-t) is exposure summed from dosing to a finite time, without extrapolation to infinity. For orientation: bioavailability means the share of a dose that reaches the circulation, judged against a reference dose that is usually intravenous.

As for `COc1ccc(-c2nnc(-c3ccc4nc(-c5c(C)cc(CC(C)(C)C(=O)O)cc5C)[nH]c4c3)o2)cc1`, the figures for the IC50 in series [1] and in series [22] were 17 nM and greater than 10000 nM, respectively. In addition, the Papp A→B in series [2] came out at 4.2 ×10⁻⁶ cm/s. Moreover, the Papp B→A in series [3] came to 10 ×10⁻⁶ cm/s. The efflux ratio in [4] was 2.4. For the same compound, the Activity result is on record as “Non-Toxic” with Salmonella typhimurium [5], “Non-Toxic” in the series with Salmonella typhimurium [6], “Non-Toxic” in the series on Salmonella typhimurium [7] and “Toxic” with Homo sapiens. In addition, the clearance in [8] was found to be 9.5 mL/min/kg. Moreover, the Vd in [9] turned out to be 0.6 L/kg. In series [10], this compound showed a half-life of 1.9 h. The compound also came in with a Cmax in [11] of 3.55 µM. Moreover, in [12], the time of peak concentration (Tmax) was found to be 1.2 h. This compound also returned an AUC(0-t) at 8 h in series [13] of 10.4 µM·h. The bioavailability in series [14] is 90%. Also, the Drug metabolism result in [15], in series [16], in series [17], in series [18], in series [19] and in series [20] was “Metabolite_Detected” in each case. Moreover, the Drug metabolism result in [21] is reported as “Metabolite_Detected”.
